Values after ≈ are worked out from the molar mass of the structure shown. Where two headings read alike, the source gives them in different places.
Columns and labels:
[1] = target: EGFR (Homo sapiens, UniProt P00533); assay: Kinase inhibition assay, EGFR; type: biochemical
[2] = target: Hsp90α (Homo sapiens, UniProt P07900); assay: Kinase inhibition assay, Hsp90α; type: biochemical
[3] = target: VEGFR2 (Homo sapiens, UniProt P35968); assay: Kinase inhibition assay, VEGFR2; type: biochemical
[4] = tested on: B16 melanoma cell line; assay: Cell proliferation; type: cell-based; conditions: for B16 GI ratio: B16 cells, test concentration not given; for IC50: Mus musculus, read-out: IC50, B16 melanoma cell line
[5] = target: PI3Kα (Homo sapiens, UniProt P42336); assay: Kinase inhibition assay, PI3Kα; type: biochemical
PI3Kα, sequence (P42336 whole entry): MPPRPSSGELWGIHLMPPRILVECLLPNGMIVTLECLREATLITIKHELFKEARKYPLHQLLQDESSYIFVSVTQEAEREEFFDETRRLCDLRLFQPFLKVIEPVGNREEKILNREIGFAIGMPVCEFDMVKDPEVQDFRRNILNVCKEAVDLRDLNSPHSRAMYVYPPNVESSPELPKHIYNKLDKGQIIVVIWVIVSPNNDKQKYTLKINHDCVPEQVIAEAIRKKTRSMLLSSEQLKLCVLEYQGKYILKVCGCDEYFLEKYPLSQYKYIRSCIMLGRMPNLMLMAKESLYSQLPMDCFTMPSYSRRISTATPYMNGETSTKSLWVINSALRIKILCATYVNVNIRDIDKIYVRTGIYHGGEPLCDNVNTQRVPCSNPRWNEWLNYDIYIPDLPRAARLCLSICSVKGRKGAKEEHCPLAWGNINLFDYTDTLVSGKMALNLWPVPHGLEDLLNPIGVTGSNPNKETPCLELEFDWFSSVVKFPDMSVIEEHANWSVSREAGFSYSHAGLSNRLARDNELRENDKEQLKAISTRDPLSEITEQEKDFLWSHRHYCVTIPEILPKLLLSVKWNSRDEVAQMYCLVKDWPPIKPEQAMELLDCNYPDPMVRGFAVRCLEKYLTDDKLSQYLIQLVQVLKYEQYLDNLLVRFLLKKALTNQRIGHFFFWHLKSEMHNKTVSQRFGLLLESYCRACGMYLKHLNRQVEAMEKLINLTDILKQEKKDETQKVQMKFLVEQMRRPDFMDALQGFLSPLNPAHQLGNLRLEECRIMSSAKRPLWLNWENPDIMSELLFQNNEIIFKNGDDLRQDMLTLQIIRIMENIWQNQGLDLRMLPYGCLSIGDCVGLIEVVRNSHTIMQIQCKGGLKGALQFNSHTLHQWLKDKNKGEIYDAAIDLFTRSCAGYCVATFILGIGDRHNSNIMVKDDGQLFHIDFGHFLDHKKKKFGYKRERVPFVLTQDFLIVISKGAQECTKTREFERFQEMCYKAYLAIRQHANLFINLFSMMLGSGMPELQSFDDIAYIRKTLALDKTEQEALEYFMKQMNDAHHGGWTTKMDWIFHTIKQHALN
PI3Kα, sequence (P27986 whole entry partner): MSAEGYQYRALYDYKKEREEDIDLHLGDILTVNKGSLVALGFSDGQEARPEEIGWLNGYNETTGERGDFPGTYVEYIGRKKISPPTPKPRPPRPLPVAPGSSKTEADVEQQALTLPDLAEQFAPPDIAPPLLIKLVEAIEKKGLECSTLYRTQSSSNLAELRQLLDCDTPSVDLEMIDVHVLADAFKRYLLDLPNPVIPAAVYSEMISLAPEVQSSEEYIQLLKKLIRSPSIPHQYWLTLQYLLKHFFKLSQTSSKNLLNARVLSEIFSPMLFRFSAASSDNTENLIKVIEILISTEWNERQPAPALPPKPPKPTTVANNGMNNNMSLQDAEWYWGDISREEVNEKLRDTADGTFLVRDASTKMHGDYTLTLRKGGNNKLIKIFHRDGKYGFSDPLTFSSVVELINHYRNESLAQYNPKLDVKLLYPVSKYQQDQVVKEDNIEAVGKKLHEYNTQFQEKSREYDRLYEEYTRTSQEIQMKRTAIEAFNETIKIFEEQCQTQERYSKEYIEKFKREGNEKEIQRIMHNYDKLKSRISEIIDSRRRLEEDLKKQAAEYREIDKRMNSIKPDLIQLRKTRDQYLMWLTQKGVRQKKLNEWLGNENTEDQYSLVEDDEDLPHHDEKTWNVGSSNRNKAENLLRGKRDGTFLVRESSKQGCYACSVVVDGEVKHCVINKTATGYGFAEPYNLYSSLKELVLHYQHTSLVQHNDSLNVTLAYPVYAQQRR

[6] = tested on: B16 melanoma xenograft; assay: B16 subcutaneous tumor xenograft model; type: in vivo, C57BL/6J mice; conditions: for tumor growth inhibition ratio: B16 subcutaneous xenograft, C57BL/6J mice, once a day
Outline: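 Female C57BL/6J mice, 8–12 weeks old, received B16 cells subcutaneously in the dorsal flank (5 × 105 in 100 μL PBS). Groups of 8 were dosed once a day with test compound or NS control. Tumours were measured every two days and volume was taken as a×b2×0.5. Excised tumours were formalin-fixed, paraffin-embedded, sectioned, and stained for TUNEL, EGFR, Akt, pAkt473 and Ki67.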

[7] = tested on: B16 cells; assay: Flow cytometry with annexinV/PI dual staining; type: cell-based; conditions: 24 h incubation
[8] = tested on: B16 cells; assay: Colony formation assay; type: cell-based; conditions: 8m-incubated B16 cells vs control group
[9] = tested on: B16 cells; assay: Cell cycle analysis by PI staining flow cytometry; type: cell-based; conditions: 24 h treatment
[10] = tested on: B16 cells; assay: Transwell Matrigel invasion assay; type: cell-based; conditions: dose-dependent
Outline: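 Transwell chambers with 8-μm pores and Matrigel-precoated top chambers were used. B16 cells (1 × 105) in serum-free medium went into the top chamber, with DMEM in the bottom chamber. Invaded cells were stained with crystal violet and counted under a microscope in triplicate.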

[11] = tested on: several cancer cells (B16, HepG2, A549, SW620, MCF-7, Hela); assay: Cytotoxic activity in several cancer cells; type: cell-based; conditions: Figure 5(A)
Outline: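 Cells were kept in DMEM with 10% FBS at 37 °C and 5% CO2 and used in exponential growth. They were seeded at 3–6 × 10^3 cells/well for 24 h, then given DMSO or various compound concentrations for 24 or 48 h. MTT (0.5 mg/mL in medium) was added for 3 h at 37 °C and dissolved in DMSO; absorbance was read at 570 nm. Three experiments, each in triplicate.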

[12] = tested on: B16 cells; assay: Wound-healing cell migration assay; type: cell-based; conditions: 24 h of exposure, dose-dependent
Outline: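 B16 cells were seeded at 1 × 10^5 per well in 6-well plates in DMEM and grown overnight. Three scratches per well were made with a 200 µl pipette tip. After a PBS wash, serum-free DMEM containing various compound concentrations or DMSO was added. Migration was assessed by light microscopy between 0 h and 24 h.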

[13] = tested on: B16 cells; assay: Western blotting of B16 melanoma cell extracts; type: cell-based
Outline: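 Total protein was extracted from treated B16 cells, separated by SDS-PAGE (7.5–15% gels, chosen by protein size) and transferred to PVDF. Membranes were blocked with 5% BSA, incubated with primary antibodies on ice overnight, then with HRP-conjugated secondary antibodies for 1 h at room temperature. Bands were detected by ECL. Migration- and invasion-related proteins were assessed at 20 and 40 μg/mL.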

EGFR, sequence (P00533 25-1210): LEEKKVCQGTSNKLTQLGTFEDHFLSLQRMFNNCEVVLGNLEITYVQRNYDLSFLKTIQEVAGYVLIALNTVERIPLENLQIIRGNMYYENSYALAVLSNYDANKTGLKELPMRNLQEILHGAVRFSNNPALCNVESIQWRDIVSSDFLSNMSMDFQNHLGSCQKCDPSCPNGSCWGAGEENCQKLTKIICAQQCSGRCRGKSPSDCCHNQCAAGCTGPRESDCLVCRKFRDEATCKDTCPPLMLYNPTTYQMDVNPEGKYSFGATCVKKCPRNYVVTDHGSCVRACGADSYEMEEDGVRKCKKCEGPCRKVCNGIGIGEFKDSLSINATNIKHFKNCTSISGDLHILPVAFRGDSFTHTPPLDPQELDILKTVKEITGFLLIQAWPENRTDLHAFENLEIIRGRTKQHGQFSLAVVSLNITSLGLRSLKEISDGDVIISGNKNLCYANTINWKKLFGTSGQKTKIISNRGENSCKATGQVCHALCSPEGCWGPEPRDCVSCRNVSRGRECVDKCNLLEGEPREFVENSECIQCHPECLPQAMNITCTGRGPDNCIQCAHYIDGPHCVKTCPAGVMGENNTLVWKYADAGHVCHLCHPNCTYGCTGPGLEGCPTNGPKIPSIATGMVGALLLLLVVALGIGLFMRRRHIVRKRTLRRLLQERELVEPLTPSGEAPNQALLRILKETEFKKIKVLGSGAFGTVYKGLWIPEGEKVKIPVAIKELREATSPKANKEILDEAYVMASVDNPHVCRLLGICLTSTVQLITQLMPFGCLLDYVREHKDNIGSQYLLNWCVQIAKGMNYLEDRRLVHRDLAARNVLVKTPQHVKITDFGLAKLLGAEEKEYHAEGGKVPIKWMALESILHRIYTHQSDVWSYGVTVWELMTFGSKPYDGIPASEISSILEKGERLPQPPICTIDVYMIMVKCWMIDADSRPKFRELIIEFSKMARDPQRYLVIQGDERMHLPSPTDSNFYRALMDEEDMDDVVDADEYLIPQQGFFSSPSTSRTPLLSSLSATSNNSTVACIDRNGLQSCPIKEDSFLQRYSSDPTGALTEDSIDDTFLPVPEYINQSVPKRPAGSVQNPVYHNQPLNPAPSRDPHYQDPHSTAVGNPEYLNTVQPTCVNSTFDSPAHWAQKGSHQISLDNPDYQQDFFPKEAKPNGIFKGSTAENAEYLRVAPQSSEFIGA
VEGFR2, sequence (P35968 20-1356): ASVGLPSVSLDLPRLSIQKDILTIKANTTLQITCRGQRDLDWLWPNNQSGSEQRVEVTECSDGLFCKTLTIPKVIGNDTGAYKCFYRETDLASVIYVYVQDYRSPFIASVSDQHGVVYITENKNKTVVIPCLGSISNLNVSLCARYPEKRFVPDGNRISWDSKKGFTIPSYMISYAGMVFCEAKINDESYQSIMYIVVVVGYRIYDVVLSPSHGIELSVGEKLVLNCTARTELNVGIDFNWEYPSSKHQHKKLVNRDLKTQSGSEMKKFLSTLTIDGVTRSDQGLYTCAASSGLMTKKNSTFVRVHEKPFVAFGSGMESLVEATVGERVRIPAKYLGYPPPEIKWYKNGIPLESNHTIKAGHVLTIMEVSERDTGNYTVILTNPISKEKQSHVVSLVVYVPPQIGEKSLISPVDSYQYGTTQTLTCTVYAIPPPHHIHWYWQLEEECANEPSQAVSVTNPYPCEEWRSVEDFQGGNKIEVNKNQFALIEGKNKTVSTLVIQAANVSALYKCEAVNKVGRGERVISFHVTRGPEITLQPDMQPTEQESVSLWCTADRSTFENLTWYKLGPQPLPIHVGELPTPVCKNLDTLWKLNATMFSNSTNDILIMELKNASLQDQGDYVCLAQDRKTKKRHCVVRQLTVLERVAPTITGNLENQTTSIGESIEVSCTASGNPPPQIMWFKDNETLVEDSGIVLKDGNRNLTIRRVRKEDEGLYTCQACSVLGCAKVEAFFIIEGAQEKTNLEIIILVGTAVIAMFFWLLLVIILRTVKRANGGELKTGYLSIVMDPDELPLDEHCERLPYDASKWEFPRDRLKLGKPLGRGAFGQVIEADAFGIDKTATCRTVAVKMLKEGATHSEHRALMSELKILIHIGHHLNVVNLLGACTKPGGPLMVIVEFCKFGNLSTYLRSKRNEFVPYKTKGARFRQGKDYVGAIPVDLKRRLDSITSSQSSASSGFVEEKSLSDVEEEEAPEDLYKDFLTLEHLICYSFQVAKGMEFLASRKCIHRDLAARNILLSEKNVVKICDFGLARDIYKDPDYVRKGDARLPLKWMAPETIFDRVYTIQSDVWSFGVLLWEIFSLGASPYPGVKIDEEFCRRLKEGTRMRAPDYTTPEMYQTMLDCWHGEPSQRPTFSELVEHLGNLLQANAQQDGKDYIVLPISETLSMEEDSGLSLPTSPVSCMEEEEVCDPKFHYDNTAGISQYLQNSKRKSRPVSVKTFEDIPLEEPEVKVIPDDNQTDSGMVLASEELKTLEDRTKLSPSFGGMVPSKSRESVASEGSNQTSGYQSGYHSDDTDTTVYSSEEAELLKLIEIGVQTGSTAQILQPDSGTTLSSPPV

IC50 [1]	IC50 [2]	IC50 [3]	SMILES	B16 GI ratio [4]	also measured
37.1 nM	196 nM	> 10000 nM	CC(C)c1cc(C(=O)N2CCc3c(sc4ncnc(Nc5cccc(Cl)c5)c34)C2)c(O)cc1O [Compound 8c, (4-((3-chlorophenyl)amino)-5,8-dihydropyrido[4',3':4,5]thieno[2,3-d]pyrimidin-7(6H)-yl)(2,4-dihydroxy-5-isopropylphenyl)methanone]	51.2%	
51.8 nM	318 nM	> 10000 nM	Cc1cccc(Nc2ncnc3sc4c(c23)CCN(C(=O)c2cc(C(C)C)c(O)cc2O)C4)c1 [Compound 8d, (2,4-dihydroxy-5-isopropylphenyl)(4-(m-tolylamino)-5,8-dihydropyrido[4',3':4,5]thieno[2,3-d]pyrimidin-7(6H)-yl)methanone]	41.7%	
40.2 nM	229 nM	> 10000 nM	CC(C)c1cc(C(=O)N2CCc3c(sc4ncnc(Nc5cccc(F)c5)c34)C2)c(O)cc1O [Compound 8e, (2,4-dihydroxy-5-isopropylphenyl)(4-((3-fluorophenyl)amino)-5,8-dihydropyrido[4',3':4,5]thieno[2,3-d]pyrimidin-7(6H)-yl)methanone]	38.9%	
578 nM	1640 nM	169 nM	Cc1ccc(Nc2ncnc3sc4c(c23)CCN(C(=O)c2cc(C(C)C)c(O)cc2O)C4)c(C)c1 [Compound 8i, (2,4-dihydroxy-5-isopropylphenyl)(4-((2,4-dimethylphenyl)amino)-5,8-dihydropyrido[4',3':4,5]thieno[2,3-d]pyrimidin-7(6H)-yl)methanone]	24.8%	
147 nM	207 nM	716 nM	CC(C)c1cc(C(=O)N2CCc3c(sc4ncnc(Nc5cccc(O)c5)c34)C2)c(O)cc1O [Compound 8j, (2,4-dihydroxy-5-isopropylphenyl)(4-((3-hydroxyphenyl)amino)-5,8-dihydropyrido[4',3':4,5]thieno[2,3-d]pyrimidin-7(6H)-yl)methanone]	36.0%	

Second part, the compound before the results:

SMILES	IC50 [1]	IC50 [2]	IC50 [3]	B16 GI ratio [4]	also measured
CCc1cccc(Nc2ncnc3sc4c(c23)CCN(C(=O)c2cc(C(C)C)c(O)cc2O)C4)c1 [Compound 8a, (2,4-dihydroxy-5-isopropylphenyl)(4-((3-ethylphenyl)amino)-5,8-dihydropyrido[4',3':4,5]thieno[2,3-d]pyrimidin-7(6H)-yl)methanone]	60.7 nM	375 nM	> 10000 nM	26.8%	
CC(C)c1cc(C(=O)N2CCc3c(sc4ncnc(Nc5ccc(Br)cc5)c34)C2)c(O)cc1O [Compound 8b, (4-((4-bromophenyl)amino)-5,8-dihydropyrido[4',3':4,5]thieno[2,3-d]pyrimidin-7(6H)-yl)(2,4-dihydroxy-5-isopropylphenyl)methanone]	49.9 nM	290 nM	> 10000 nM	33.6%	
CC(C)c1cc(C(=O)N2CCc3c(sc4ncnc(Nc5ccc(Cl)cc5)c34)C2)c(O)cc1O [Compound 8f, (4-((4-chlorophenyl)amino)-5,8-dihydropyrido[4',3':4,5]thieno[2,3-d]pyrimidin-7(6H)-yl)(2,4-dihydroxy-5-isopropylphenyl)methanone]	76.6 nM	318 nM	> 10000 nM	29.5%	
COc1cccc(Nc2ncnc3sc4c(c23)CCN(C(=O)c2cc(C(C)C)c(O)cc2O)C4)c1 [Compound 8g, (2,4-dihydroxy-5-isopropylphenyl)(4-((3-methoxyphenyl)amino)-5,8-dihydropyrido[4',3':4,5]thieno[2,3-d]pyrimidin-7(6H)-yl)methanone]	71 nM	210 nM	> 10000 nM	37.5%	
CC(C)c1cccc(Nc2ncnc3sc4c(c23)CCN(C(=O)c2cc(C(C)C)c(O)cc2O)C4)c1 [Compound 8h, (2,4-dihydroxy-5-isopropylphenyl)(4-((3-isopropylphenyl)amino)-5,8-dihydropyrido[4',3':4,5]thieno[2,3-d]pyrimidin-7(6H)-yl)methanone]	380 nM	468 nM	> 10000 nM	39.1%	
CC(C)c1cc(C(=O)N2CCc3c(sc4ncnc(N5CCCCC5)c34)C2)c(O)cc1O [Compound 8k, (2,4-dihydroxy-5-isopropylphenyl)(4-(piperidin-1-yl)-5,8-dihydropyrido[4',3':4,5]thieno[2,3-d]pyrimidin-7(6H)-yl)methanone]		51.9 nM		65.2%	IC50 [5]: 133 nM
CC(C)c1cc(C(=O)N2CCc3c(sc4ncnc(N5CCCC5)c34)C2)c(O)cc1O [Compound 8l, (2,4-dihydroxy-5-isopropylphenyl)(4-(pyrrolidin-1-yl)-5,8-dihydropyrido[4',3':4,5]thieno[2,3-d]pyrimidin-7(6H)-yl)methanone]		65 nM		60.4%	IC50 [5]: 169 nM
CC(C)c1cc(C(=O)N2CCc3c(sc4ncnc(N5CCOCC5)c34)C2)c(O)cc1O [Compound 8m, (2,4-dihydroxy-5-isopropylphenyl)(4-morpholino-5,8-dihydropyrido[4',3':4,5]thieno[2,3-d]pyrimidin-7(6H)-yl)methanone]					apoptotic positive cells in tumor tissue (TUNEL) ([6]; B16 xenograft tumor sections, among all therapeutic groups): highest number of apoptotic positive cells; Ki-67 positive cells in tumor tissue ([6]; B16 xenograft tumor sections, p < .01): most significant suppression; apoptotic positive cells [7]: significant increase; clone formation, size and number of the colonies [8]: dose-dependent decline; cell counts in G1 phase [9]: corresponding descent; cell counts in G2 phase [9]: significantly increased; cell invasion (Matrigel Transwell) [10]: remarkable decrease; cytotoxic activity in several cancer cells [11]: most potent in melanoma cells; IC50 [5]: 48.4 nM; wound areas (cell migration) [12]: minimal changes; IC50 ([4]; B16, 24 h): ~0.56 µg/mL (≈ 1.23 µM); IC50 ([4]; B16, 48 h): ~0.47 µg/mL (≈ 1.03 µM); cleavage of apoptosis related proteins (western blot) ([13]; B16 cells): cleavage of Caspase-3, Caspase-8, Caspase-9 and PARP; expression levels of Hsp90 client proteins cdc37, CDK4, EGFR, bRaf and cRaf (western blot) ([13]; B16 cells): remarkably suppressed; expression levels of Hsp90α and Hsp70 (western blot) ([13]; B16 cells): declined; p-Akt (Ser473), p-Akt (Thr308) and total Akt expression (western blot) ([13]; B16 cells): downregulated; E-cadherin expression (western blot) ([13]; B16 cells, 20, 40 μg/mL): up-regulated; expression of MMPs, vimentin, N-cadherin, β-catenin, ZEB1 (western blot) ([13]; B16 cells, 20, 40 μg/mL): remarkably down-regulated; autophosphorylation of PI3Kα (western blot) ([13]; B16 cells, total PI3Kα not influenced): inhibited
CC(C)c1cc(C(=O)N2CCc3c(sc4ncnc(N(C)C)c34)C2)c(O)cc1O [Compound 8n, (2,4-dihydroxy-5-isopropylphenyl)(4-(dimethylamino)-5,8-dihydropyrido[4',3':4,5]thieno[2,3-d]pyrimidin-7(6H)-yl)methanone]		79.5 nM		46.7%	IC50 [5]: 568 nM
CC(C)c1cc(-c2n[nH]c(=O)n2-c2ccc3c(ccn3C)c2)c(O)cc1O [Ganetespib, reference compound]					tumor growth inhibition ratio [6]: 57%
Oc1cccc(-c2nc(N3CCOCC3)c3oc4ncccc4c3n2)c1 [PI-103, reference compound]					tumor growth inhibition ratio [6]: 29%

Source: article PMC8853710 (Journal of Enzyme Inhibition and Medicinal Chemistry, 2019)
